High-throughput results: PubChem BioAssay, several laboratories
Vif inh: HIV Vif self-association inhibitors, primary screen, imaging, HEK293T, single point. HEK293T cells, Vif self-association by quenched fluorescence, 24 h. inhibition, % at 7.49 µM. hit rate 0.35% among 340,000. AID 602346, 2012; in the data active = inhibition above about 50%, passing the limit was not always enough
SR-BI uptake up: activators of SR-BI mediated DiI-HDL uptake, primary screen, ldlA[mSR-BI] CHO cells, DiI fluorescence; 3 h; 100 = double the neutral-control signal; activation, % at 12.5 µM; hit rate 0.096% among 320,000;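 active = mean replicate activation of at least 60% and every replicate at or above 60%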
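Material: SR-BI-overexpressing, LDLR-lacking CHO cells | Dosing: Single compound concentration, delivered by pin transfer | Probe or stimulus: Labelled HDL, 10 µg/mL | Signal: Bottom-read cell fluorescence after medium removal, ex 550/em 595 nm | Schedule: 3 h, 37 °C | Evaluation: HDL uptake via cellular fluorescence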
PKA-R2B activ: activators of PKA-R2B holoenzyme, primary screen, biochemical, fluorescence polarization, Cy5-IP20, human; cAMP-dependent protein kinase catalytic subunit beta (Homo sapiens) + cAMP-dependent …; PKA-R2B holoenzyme dissociation; R2B truncated from residue 108, S112A mutant; 0% DMSO only, 100% 113 µM cGMP; activation, % at 11.4 µM; hit rate 0.079% among 340,000;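 active = activation above a cutoff set at the mean over all compounds plus 3 SD, cut at about 18% in these data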;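 note: higher means more holoenzyme dissociation and a rise in polarization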
PKA-R1A activ: activators of PKA-R1A holoenzyme, primary screen, biochemical, fluorescence polarization, Cy5-IP20, bovine R1A, mouse PKAc. PKA-R1A dissociation; scaled: DMSO 0%, 113 µM cGMP 100%. activation, % at 11.4 µM. hit rate 0.083% among 340,000. AID 504707, 2011;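 active = percent activation above the mean of all tested compounds plus 3 SD, cut at about 19% in these data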;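 note: higher means more PKAc released from R1A so a rise in polarization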
SR-BI DiI inh: inhibitors of SR-BI mediated HDL lipid uptake, primary screen, ldlA[mSR-BI] cells, fluorescence, single point. Scavenger receptor class B member 1 (Mus musculus), Q61009. ldlA[mSR-BI] CHO cells, DiI-HDL uptake fluorescence, 3 h. inhibition, % at 12.5 µM. hit rate 0.96% among 320,000;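 active = mean replicate inhibition of at least 70% and a set share of replicates each scoring 70 or more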
Target sequence (Q61009 whole entry, looked up): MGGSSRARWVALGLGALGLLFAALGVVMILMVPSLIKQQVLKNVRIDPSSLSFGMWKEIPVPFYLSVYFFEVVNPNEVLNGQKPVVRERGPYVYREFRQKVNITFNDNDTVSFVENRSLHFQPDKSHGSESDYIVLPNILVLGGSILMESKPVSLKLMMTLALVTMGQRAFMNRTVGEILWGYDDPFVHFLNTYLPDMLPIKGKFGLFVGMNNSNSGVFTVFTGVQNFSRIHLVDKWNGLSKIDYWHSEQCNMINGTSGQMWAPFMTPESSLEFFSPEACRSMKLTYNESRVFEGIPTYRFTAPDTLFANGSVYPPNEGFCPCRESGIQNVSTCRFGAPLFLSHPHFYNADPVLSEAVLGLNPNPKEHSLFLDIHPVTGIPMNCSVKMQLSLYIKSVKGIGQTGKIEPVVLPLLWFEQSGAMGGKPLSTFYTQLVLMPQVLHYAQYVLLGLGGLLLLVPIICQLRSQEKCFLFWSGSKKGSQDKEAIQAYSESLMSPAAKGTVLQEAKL
Hits are given with their value. Hits are enriched below; roughly 1.4% of the tested compounds scored in any of these assays.

What do the screens show for `CC(C)(C)NCC(O)COc1ccccc1C1CCCC1` (centres undefined)?
Vif inh: 52; SR-BI uptake up: inactive; PKA-R2B activ: inactive; PKA-R1A activ: inactive; SR-BI DiI inh: inactive

Results for Nc1ccc(-c2c3ccc(=O)cc-3oc3cc(O)ccc23)c(C(=O)O)c1 ?
Vif inh: 73; SR-BI uptake up: inactive; PKA-R2B activ: inactive; PKA-R1A activ: inactive; SR-BI DiI inh: inactive

Results for O=C(Nc1cnn(Cc2ccc(F)cc2)c1)c1cc(-c2cccs2)on1 ?
Vif inh: 57; SR-BI uptake up: inactive; PKA-R2B activ: inactive; PKA-R1A activ: inactive; SR-BI DiI inh: inactive

Results for CCCCCCN1C[C@@H](O)[C@H](n2cc(COC(=O)c3ccccc3)nn2)C[C@@H]1c1ccc(OC)cc1 ?
Vif inh: inactive; PKA-R2B activ: inactive; PKA-R1A activ: inactive

What do the screens show for `CN(C)C=Nc1c(Br)cc(Br)c2nonc12`?
Vif inh: 69.6; SR-BI uptake up: inactive; PKA-R2B activ: inactive; PKA-R1A activ: inactive; SR-BI DiI inh: inactive

What do the screens show for `O=C(O)c1cccc2c1Cc1cc(Cl)ccc1-2`?
Vif inh: inactive; SR-BI uptake up: inactive; PKA-R2B activ: inactive; PKA-R1A activ: inactive; SR-BI DiI inh: inactive

Results for CC1CCN(CCCNC(=O)c2ccc3c(=O)n(CCc4ccccc4)c(=O)[nH]c3c2)CC1 ?
Vif inh: 52; SR-BI uptake up: inactive; PKA-R2B activ: inactive; PKA-R1A activ: inactive; SR-BI DiI inh: inactive

What do the screens show for `O=C(NNc1ccc([N+](=O)[O-])cn1)Nc1ccc(N=Nc2ccccc2)cc1`?
Vif inh: inactive; SR-BI uptake up: inactive; PKA-R2B activ: inactive; PKA-R1A activ: inactive; SR-BI DiI inh: 100

How did CCCOc1ccc(Br)cc1/C=N/NC(=O)c1cc(OC)c(OC)c(OC)c1 do in these assays?
Vif inh: inactive; SR-BI uptake up: inactive; PKA-R2B activ: inactive; PKA-R1A activ: inactive; SR-BI DiI inh: 76

How did COc1ccc(/C=N/Nc2nc(-c3ccc(Cl)cc3)cc(C(F)(F)F)n2)c(OC)c1 do in these assays?
Vif inh: inactive; SR-BI uptake up: inactive; PKA-R2B activ: inactive; PKA-R1A activ: inactive; SR-BI DiI inh: 80.4

How did COc1cc([N+](=O)[O-])ccc1NC(=O)Nc1ccc2c(c1)OCCO2 do in these assays?
Vif inh: inactive; SR-BI uptake up: inactive; PKA-R2B activ: inactive; PKA-R1A activ: inactive; SR-BI DiI inh: 97

What do the screens show for `COc1ccc(NC(=O)c2cc(-c3ccncc3)nc3ccccc23)c(OC)c1`?
Vif inh: inactive; SR-BI uptake up: inactive; PKA-R2B activ: inactive; PKA-R1A activ: inactive; SR-BI DiI inh: inactive

How did CC(C)(C)c1cc(C(=O)N/N=C/c2cc3c(cc2Br)OCO3)n[nH]1 do in these assays?
Vif inh: inactive; SR-BI uptake up: inactive; PKA-R2B activ: inactive; PKA-R1A activ: inactive; SR-BI DiI inh: 76.7

Results for O=c1[nH]cnc2c1ccn2C1OC(CO)C(O)C1O (centres undefined) ?
Vif inh: inactive; SR-BI uptake up: inactive; PKA-R2B activ: inactive; PKA-R1A activ: inactive; SR-BI DiI inh: inactive

What do the screens show for `Cc1cc(C(=O)Nc2ccc3c(c2)CCC3)c2ccccc2n1`?
Vif inh: inactive; SR-BI uptake up: inactive; PKA-R2B activ: inactive; PKA-R1A activ: inactive; SR-BI DiI inh: inactive

Results for CC1(N(O)C=C2C=CC(=O)C=C2)CCCCC1=O (centres undefined) ?
Vif inh: inactive; PKA-R2B activ: inactive; PKA-R1A activ: inactive

How did COc1ccc(C(=O)COC(=O)c2cnc(C)cn2)cc1OC do in these assays?
Vif inh: inactive; SR-BI uptake up: inactive; PKA-R2B activ: inactive; PKA-R1A activ: inactive; SR-BI DiI inh: inactive

How did CC1CCC(NC(=O)CN2C(=O)c3ccccc3S2(=O)=O)CC1 (centres undefined) do in these assays?
Vif inh: 58.7; SR-BI uptake up: inactive; PKA-R2B activ: inactive; PKA-R1A activ: inactive; SR-BI DiI inh: inactive

What do the screens show for `O=P(OC1CCCCC1)(OC1CCCCC1)C(O)c1ccccc1` (centres undefined)?
Vif inh: inactive; SR-BI uptake up: inactive; PKA-R2B activ: inactive; PKA-R1A activ: inactive; SR-BI DiI inh: inactive

How did C=Cc1ccc(N=Cc2c(O)ccc3ccccc23)cc1 do in these assays?
SR-BI uptake up: inactive; PKA-R2B activ: inactive; PKA-R1A activ: inactive; SR-BI DiI inh: 75

What do the screens show for `C[N+](C)(C)CC(O)CC(=O)O` (centres undefined)?
Vif inh: 116.1; SR-BI uptake up: inactive; PKA-R2B activ: inactive; PKA-R1A activ: inactive; SR-BI DiI inh: inactive

What do the screens show for `O=C(Nc1ccc(Cl)c(Cl)c1)Nc1ccc(N2CCCC2)c(S(=O)(=O)Nc2ccccc2Cl)c1`?
Vif inh: inactive; SR-BI uptake up: inactive; PKA-R2B activ: inactive; PKA-R1A activ: inactive; SR-BI DiI inh: 86

What do the screens show for `COc1cccc(CNC(=O)CCC2CCCN(C(=O)C3CCOCC3)C2)c1` (centres undefined)?
Vif inh: inactive; SR-BI uptake up: inactive; PKA-R2B activ: inactive; PKA-R1A activ: inactive; SR-BI DiI inh: inactive

How did CCCCCCNC(=O)OC12CN(C(=O)OC(C)C)N(C(=O)OC(C)C)CC1(O)CN(S(=O)(=O)c1ccc(C)cc1)C2 (centres undefined) do in these assays?
Vif inh: inactive; PKA-R2B activ: inactive; PKA-R1A activ: inactive

How did CCN(CC)S(=O)(=O)c1ccc(-c2nnc(SCc3nnc(-c4ccc(C)cc4)o3)n2CC)cc1 do in these assays?
Vif inh: inactive; SR-BI uptake up: inactive; PKA-R2B activ: inactive; PKA-R1A activ: inactive; SR-BI DiI inh: 72.1

How did CCn1nnnc1-c1ccc(OC)c(S(=O)(=O)Nc2ccccc2OC)c1 do in these assays?
Vif inh: inactive; PKA-R2B activ: inactive; PKA-R1A activ: inactive

What do the screens show for `O=C(Nc1ccc(Cl)c(Cl)c1)N1CCCCCC1`?
SR-BI uptake up: inactive; PKA-R2B activ: inactive; PKA-R1A activ: inactive; SR-BI DiI inh: inactive

How did Cc1ccc(N2CC(C(=O)Nc3nc4ccc(S(C)(=O)=O)cc4s3)CC2=O)cc1C (centres undefined) do in these assays?
Vif inh: inactive; SR-BI uptake up: inactive; PKA-R2B activ: inactive; PKA-R1A activ: inactive; SR-BI DiI inh: inactive
